# According to ChEMBL document CHEMBL1131631, “Piperazinyl oxazolidinone antibacterial agents containing a pyridine, diazene, or triazene heteroaromatic ring” (1998):
# How the values were obtained:
# Staphylococcus aureus [1] = assay: Minimum inhibitory concentration against Staphylococcus aureus UC6685; type: functional
# Procedure, shortened: (§1)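 MIC in µg/mL. S. aureus UC 9213 is methicillin-susceptible, and S. aureus UC 6685 and S. epidermidis UC 12084 are methicillin-resistant. E. faecalis UC 9217 and S. pneumoniae UC 9912 were also tested.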
# Streptococcus pneumoniae [2] = assay: Minimum inhibitory concentration Streptococcus pneumoniae UC9912; type: functional; procedure, shortened: as §1
# Staphylococcus aureus [3] = assay: Minimum inhibitory concentration against Staphylococcus aureus UC9213; type: functional; procedure, shortened: as §1
# Enterococcus faecalis = assay: Minimum inhibitory concentration against Enterococcus faecalis UC9217; type: functional; procedure, shortened: as §1
# Mus musculus [4] = assay: Compound was tested against Staphylococcus aureus UC9213 after po administration in mouse; type: functional
# Procedure, shortened: (§2)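 Lethal systemic S. aureus infection in mice, with oral dosing. The ED50 is the dose in mg/kg body weight per dose that reduces mortality by 50%. The 95% confidence limits are −50% and +100% of the nominal value.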
# [5] = tested on: Staphylococcus epidermidis; assay: Minimum inhibitory concentration against Staphylococcus epidermis UC12084; type: functional; procedure, shortened: as §1
# Mus musculus [6] = assay: compound was tested against Staphylococcus aureus UC9213 the eperezolid administered (PO) in mouse positive control expressed as ED50 values.
# Staphylococcus aureus [7] = assay: compound was tested against Staphylococcus aureus UC9213 after po administration.; type: functional; procedure, shortened: as §2
# Staphylococcus aureus [8] = assay: compound was tested against Staphylococcus aureus UC9213 the eperezolid administered positive control expressed as ED50 values.; type: functional
# Procedure, shortened: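 Eperezolid was given orally in the same lethal systemic mouse S. aureus trial as the test agents. The ED50 is the mg/kg/dose that reduces mortality by 50%.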
# Streptococcus pneumoniae [9] = assay: MIC activity against Streptococcus pneumoniae UC9912; type: functional; procedure, shortened: as §1
# Caco-2 [10] = assay: (§3) permeability assessment across a monolayer of caco-2 cells in presence of GSH in aqueous base.; type: functional, Homo sapiens
# Caco-2 [11] = assay: (§4) permeability assessment across […]; type: functional, Homo sapiens
# Caco-2 [12] = assay: (§5) permeability assessment across a monolayer of caco-2 cells in absence of GSH in aqueous base.; type: functional, Homo sapiens
# Mus musculus [13] = assay: compound was tested against Staphylococcus aureus UC9213 the vancomycin administered (sc) in mouse positive control expressed as ED50 values.; type: functional
# Caco-2 [14] = assay: as §3; type: functional
# Caco-2 [15] = assay: as §4; type: functional
# Caco-2 [16] = assay: as §4; type: functional; remark: listed apart in the source
# Caco-2 [17] = assay: as §5; type: functional
SMILES,MIC (Staphylococcus aureus [1]) [µg/mL],MIC (Streptococcus pneumoniae [2]) [µg/mL],MIC (Staphylococcus aureus [3]) [µg/mL],MIC (Enterococcus faecalis) [µg/mL],ED50 (Mus musculus [4]) [mg/kg],MIC [5] [µg/mL],ED50 (Mus musculus [6]) [mg/kg],ED50 (Staphylococcus aureus [7]) [mg/kg],ED50 (Staphylococcus aureus [8]) [mg/kg],MIC (Streptococcus pneumoniae [9]) [µg/mL],[A] (Caco-2 [10]) [µM],[EA] (Caco-2 [11]) [µM],[A] (Caco-2 [12]) [µM],ED50 (Mus musculus [13]) [mg/kg],[A] (Caco-2 [14]) [µM],[EA] (Caco-2 [15]) [µM],[EA] (Caco-2 [16]) [µM],[A] (Caco-2 [17]) [µM]
CC(=O)NC[C@H]1CN(c2ccc(N3CCN(c4ncccc4C#N)CC3)c(F)c2)C(=O)O1,2,0.5,2,1,> 20,0.5,3.2,,,,,,,,,,,
CC(=O)NC[C@H]1CN(c2ccc(N3CCN(c4cnccn4)CC3)c(F)c2)C(=O)O1,1,0.5,2,2,12.5,0.5,3.2,,,,,,,,,,,
CC(=O)NC[C@H]1CN(c2ccc(N3CCN(c4ccnc(Cl)n4)CC3)c(F)c2)C(=O)O1,1,,2,1,,0.5,,14.6,1.8,0.5,17,50,17,,,,,
CC(=O)NC[C@H]1CN(c2ccc(N3CCN(c4cc(NC(C)=O)c(Cl)nn4)CC3)c(F)c2)C(=O)O1,> 16,4,> 16,> 16,,16,,,,,,,,,,,,
CC(=O)NC[C@H]1CN(c2ccc(N3CCOCC3)c(F)c2)C(=O)O1 [LINEZOLID],,,,,5.6,1,,,,,,,,3.9,,,,
COc1nc(OC)nc(N2CCN(c3ccc(N4C[C@H](CNC(C)=O)OC4=O)cc3F)CC2)n1,2,0.5,4,1,,1,,,,,,,,,,,,
CC(=O)NC[C@H]1CN(c2ccc(N3CCN(c4ccncc4)CC3)c(F)c2)C(=O)O1,2,< 0.125,4,2,,0.5,,,,,,,,,,,,
CC(=O)NC[C@H]1CN(c2ccc(N3CCN(C(=O)CO)CC3)c(F)c2)C(=O)O1 [EPEREZOLID],1,0.5,4,2,1.9,0.5,,,,,,,,3.9,,,,
CC(=O)NC[C@H]1CN(c2ccc(N3CCN(c4ncccn4)CC3)c(F)c2)C(=O)O1,2,0.5,2,2,6,0.5,6.2,,,,,,,,,,,
CC(=O)NC[C@H]1CN(c2ccc(N3CCN(c4ccc(C)nn4)CC3)c(F)c2)C(=O)O1,2,0.5,4,2,6.3,1,8.7,,,,,,,,,,,
CC(=O)NC[C@H]1CN(c2ccc(N3CCN(c4cccnn4)CC3)c(F)c2)C(=O)O1,2,0.5,4,2,8.8,0.5,8.7,,,,36,,,,,,,
CC(=O)NC[C@H]1CN(c2ccc(N3CCN(c4nc(N)nc(N)n4)CC3)c(F)c2)C(=O)O1,4,0.5,4,2,> 20,1,4.4,,,,,,,,,,,
CC(=O)NC[C@H]1CN(c2ccc(N3CCN(c4cc(C)c(Cl)nn4)CC3)c(F)c2)C(=O)O1,4,1,8,4,,2,,> 20,8.7,,,,,,,,,
CC(=O)NC[C@H]1CN(c2ccc(N3CCN(c4cc(N)nc(N)n4)CC3)c(F)c2)C(=O)O1,4,< 0.5,8,2,,1,,,,,,,,,,,,
CC(=O)NC[C@H]1CN(c2ccc(N3CCN(c4cccc(Br)n4)CC3)c(F)c2)C(=O)O1,1,0.5,2,1,,0.5,,> 20,2.7,,2.6,50,2.6,,,,,
CC(=O)NC[C@H]1CN(c2ccc(N3CCN(c4ccc5nc(C)c(C(C)=O)n5n4)CC3)c(F)c2)C(=O)O1,4,0.5,4,4,,1,,,,,,,,,,,,
CC(=O)NC[C@H]1CN(c2ccc(N3CCN(c4c(F)c(F)nc(F)c4F)CC3)c(F)c2)C(=O)O1,> 16,2,> 16,> 16,,> 16,,,,,,,,,,,,

SMILES,MIC (Staphylococcus aureus [1]) [µg/mL],MIC (Streptococcus pneumoniae [2]) [µg/mL],MIC (Staphylococcus aureus [3]) [µg/mL],MIC (Enterococcus faecalis) [µg/mL],ED50 (Mus musculus [4]) [mg/kg],MIC [5] [µg/mL],ED50 (Mus musculus [6]) [mg/kg],ED50 (Staphylococcus aureus [7]) [mg/kg],ED50 (Staphylococcus aureus [8]) [mg/kg],MIC (Streptococcus pneumoniae [9]) [µg/mL],[A] (Caco-2 [10]) [µM],[EA] (Caco-2 [11]) [µM],[A] (Caco-2 [12]) [µM],ED50 (Mus musculus [13]) [mg/kg],[A] (Caco-2 [14]) [µM],[EA] (Caco-2 [15]) [µM],[EA] (Caco-2 [16]) [µM],[A] (Caco-2 [17]) [µM]
CC(=O)NC[C@H]1CN(c2ccc(N3CCN(c4ccc(C#N)cn4)CC3)c(F)c2)C(=O)O1,2,0.5,2,1,6.8,0.5,5.8,,,,,,,,,,,
CC(=O)NC[C@H]1CN(c2ccc(N3CCN(c4nc(F)c(F)cc4F)CC3)c(F)c2)C(=O)O1,2,0.5,2,2,,1,,,,,,,,,,,,
CC(=O)NC[C@H]1CN(c2ccc(N3CCN(c4ccnc5ccccc45)CC3)c(F)c2)C(=O)O1,2,0.25,2,2,,0.5,,,,,,,,,,,,
CCCOc1nc(Cl)nc(N2CCN(c3ccc(N4C[C@H](CNC(C)=O)OC4=O)cc3F)CC2)n1,8,2,16,8,,8,,,,,,,,,,,,
CC(=O)NC[C@H]1CN(c2ccc(N3CCN(c4cccc(F)n4)CC3)c(F)c2)C(=O)O1,2,0.5,2,2,,1,,,,,,,,,,,,
CC(=O)NC[C@H]1CN(c2ccc(N3CCN(c4ccccn4)CC3)c(F)c2)C(=O)O1,2,0.5,4,2,11.2,1,6,,,,37,,37,,,,,
CC(=O)NC[C@H]1CN(c2ccc(N3CCN(c4nc(C)cc(C)c4C#N)CC3)c(F)c2)C(=O)O1,4,1,4,4,,2,,,,,,,,,,,,
CC(=O)NC[C@H]1CN(c2ccc(N3CCN(c4ccncn4)CC3)c(F)c2)C(=O)O1,2,0.5,2,1,4.4,1,1.8,,,,40,50,40,,,,,
CC(=O)NC[C@H]1CN(c2ccc(N3CCN(c4nnc(Cl)c(C)c4C)CC3)c(F)c2)C(=O)O1,> 16,2,> 16,> 16,,4,,,,,,,,,,,,
CC(=O)NC[C@H]1CN(c2ccc(N3CCN(c4cccc(C)n4)CC3)c(F)c2)C(=O)O1,2,0.5,4,2,,2,,,,,,,,,,,,
CC(=O)NC[C@H]1CN(c2ccc(N3CCN(c4c(Cl)c(Cl)nc(Cl)c4Cl)CC3)c(F)c2)C(=O)O1,> 16,> 16,> 16,> 16,,> 16,,,,,,,,,,,,
CC(=O)NC[C@H]1CN(c2ccc(N3CCN(c4ccnc(C)c4)CC3)c(F)c2)C(=O)O1,2,0.25,4,2,,0.5,,,,,,,,,,,,
CC(=O)NC[C@H]1CN(c2ccc(N3CCN(c4nccc(C(F)(F)F)n4)CC3)c(F)c2)C(=O)O1,> 16,2,> 16,> 16,,16,,,,,,,,,,,,
CC(=O)NC[C@H]1CN(c2ccc(N3CCN(c4cnnc(Cl)c4Cl)CC3)c(F)c2)C(=O)O1,2,0.5,2,2,,1,,> 20,3.2,,,,,,34,50,0,34
CC(=O)NC[C@H]1CN(c2ccc(N3CCN(c4cc(C#N)ccn4)CC3)c(F)c2)C(=O)O1,1,0.5,1,1,,1,,,,,,,,,,,,
CC(=O)NC[C@H]1CN(c2ccc(N3CCN(c4cncc(Cl)n4)CC3)c(F)c2)C(=O)O1,1,0.5,2,1,,0.5,,> 20,3.2,,,,,,,,,
